Source: PubChem
PERK inhibitor = blocks human PERK kinase; Q9NZJ5; CHO PERK-DD fusion, SEAP luminescence translation reporter; inhibition, % at 5.6 µM; actives 0.17% (n = 220,000);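 active = inhibition above the mean inhibition of all tested compounds plus 3 SD, set separately per screening campaign, cut at about 2.9% in these data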;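 note: PERK kinase domain activated by AP20187 dimerizer at 100 nM; 0% = DMSO with dimerizer and 100% = rapamycin at 8.4 µM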
eIF4E 4G PPI = inhibitors of eIF4E and eIF4G interaction in translation initiation. TR-FRET eIF4E-eIF4GI(517-606) binding, 2 h. AID 782. P63073+Q04637. actives 0.37% (n = 220,000). inhibition, % at 21.7 µM;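 active = inhibition above about 30%, limit read from the data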;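 note: 0% = full FRET control wells and 100% = background wells lacking eIF4GI fragment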
Runt-SMMHC FRET = blocks binding of human RUNX1 Runt domain to CBFb-SMMHC. Q01196+Q13951. actives 0.74% (n = 220,000). Cerulean-Runt/Venus-CBFb-SMMHC FRET ratio 530/480, 1 h. inhibition, % at 20 µM. AID 1434;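 active = mean inhibition across duplicate retests at 20 µM reaching about 50%, limit read from the data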;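 note: 0% = DMSO wells and 100% = wells with excess untagged CBFb-SMMHC; inhibitors lower the FRET ratio by blocking Runt binding to CBFb-SMMHC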
RanGTP-Impb inh = inhibitors of RanGTP-importin-beta interaction, primary screen, biochemical, FRET, CFP-Ran, YFP-importin-beta, homogeneous; AID 2216; actives 1.1% (n = 300,000); cell-free CFP-Ran/YFP-importin-beta FRET ratio; inhibition, % (no concentration beside the values);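 active = more than half of the replicate wells show a fall in the fluorescence ratio signal beyond about 16%, limit read from the data, passing the limit was not always enough; inconclusive = exactly half of the replicate wells pass the set limit; inactive = fewer than half of replicates pass the limit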;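 note: 0% = DMSO wells and 100% = Ran loaded with GDP instead of GTP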
Hck Nef HTS = inhibitors of human Hck kinase activated by Nef; P08631; actives 0.68% (n = 220,000); Recombinant Hck-YEEI plus Nef, Z-Lyte FRET kinase assay; AID 463187; inhibition, % at 20 µM;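 active = Hck-Nef kinase inhibition above about 50%, limit read from the data; inactive = inhibition below that limit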;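 note: 0% = DMSO with Hck plus Nef and 100% = Hck alone without Nef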
Runt-CBFb FRET = inhibitors of human RUNX1 Runt domain binding to CBFb | actives 0.46% (n = 220,000) | inhibition, % at 20 µM | Cerulean-Runt/Venus-CBFb FRET ratio 530/480, 1 h;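 active = inhibition over about 50% at 20 µM in the single-dose screen, limit read from the data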;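 note: 0% = DMSO wells and 100% = excess unlabeled CBFb competitor control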
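test system = Cerulean-Runt domain fusion protein, energy donor | probe or stimulus = Venus-CBFb binding partner, 100 nM | incubation = two 1 h room-temperature incubations shielded from light | detection = fluorescence energy transfer, 422 nm excitation, 530/480 nm emission | measure = loss of energy transfer signal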
The depositor's hits bear a star; ? = inconclusive; · = no result shown; [ ] = another dose, or the depositor's remark. The list is not random: actives were taken first. Their share in the collection is about 2.2%.

SMILES	PERK inhibitor	eIF4E 4G PPI	Runt-SMMHC FRET	RanGTP-Impb inh	Hck Nef HTS	Runt-CBFb FRET
Cc1ccc(S(=O)(=O)c2cc3c(=O)n4cc(C)ccc4nc3n(CC3CCCO3)c2=N)cc1 (stereo not drawn)	·	·	90*	·	·	86*
O=C(O)c1ccccc1/C=N/NC(=O)C1CCCC1	·	·	·	0	·	·
C/C(CC(=O)Nc1ccc(Cl)cc1Cl)=N\NC(=O)c1ccncc1	3.1*	-5	-6	0	7	3
COc1ccc(-c2csc(NC(=O)CSc3nc(C)cs3)n2)cc1	3.6*	1	·	-4	6	·
COC(C[C@H](O)[C@H](C)[C@H](O)COCc1ccccc1)OC	·	79*	0	2	10	0
CCCN1CCc2c(sc(NC(=O)CCS(=O)(=O)c3ccccc3)c2C(=O)OC)C1	·	·	·	155*	·	·
O=C(N/N=C/c1sc2ccccc2c1O)c1cccc2ccccc12	0	1	-19	7	2	-7
CNC(=O)COc1ccc(S(=O)(=O)Nc2ccc(OC)cc2)cc1	3.6*	4	-2	·	10	2
CC(CC1CC(C)(C)OC1=O)C(=O)Nc1nncs1 (stereo not drawn)	0	-10	2	0	-2	1
CC(=O)c1ccc(N2CCN(S(=O)(=O)c3cc4[nH]c(=O)c(=O)[nH]c4cc3C)CC2)cc1	·	·	·	2	·	·
CCCCCCOc1ccc(-c2ccc(C#N)cn2)cc1	3.1*	3	-1	2	0	-4
C=CCNC(=O)c1ccccc1NS(=O)(=O)c1ccc(OC)c(C(=O)N2CCOCC2)c1	·	·	·	3	·	·
CC1=CC2=NC(=O)CC(C)(C(=O)N(CC(=O)NC3CCCC3)c3cc(C)cc(C)c3)N2C=C1 (stereo not drawn)	0	35*	-4	1	22	1
CCCn1c(C)nc2c(c1=O)c1nc3ccccc3nc1n2CCc1ccccc1	1	·	·	·	7	·
CSc1cccc(NC(=O)c2sc3nc4n(c(=O)c3c2C)CCC4)c1	·	·	·	3	·	·
Cc1cc2c(NC(=O)Nc3ccc(F)cc3)cccc2nn1	3.4*	2	-4	-4	-15	10
COc1ccc2c(c1OC)C(=O)N1C2SC(C)(C)[C@H]1C(=O)NC1CCCC1 (stereo partly drawn)	·	·	·	-1	·	·
COc1ccc(C(=O)NC(=S)SCC(=O)O)cc1	2	3	-4	-1	25	17
COC(=O)Sc1nnc(-c2ccc(Br)cc2)o1	0	70*	0	?	1	5
Cc1ccc(S(=O)(=O)Oc2ccc(C3C4=C(CCCC4=O)N(CCC(=O)O)C4=C3C(=O)CCC4)cc2Cl)cc1	2	15	·	129*	32	5
O=[N+]([O-])c1ccc2nc(NS(=O)(=O)c3ccc(Cl)cc3)sc2c1	·	·	·	2	·	·
CCOc1cc(/C=C2\N=C(SC)SC2=O)cc([N+](=O)[O-])c1OC(C)=O	-1	1	0	4	13	3
Nc1nnc(SC2CCCC2)s1	2	0	5	0	7	-1
C=CCSc1nc(N)c2c3c(sc2n1)CN(C)CC3	·	·	·	19*	·	·
CCC(NC(=O)OCc1ccccc1)C(=O)Oc1ccc2ccc(=O)oc2c1 (stereo not drawn)	·	·	·	21*	·	·
COc1ccc(C2=NN(C(=O)CSc3nc4ncc(Cl)cc4[nH]3)C(c3ccco3)C2)cc1 (stereo not drawn)	0	-12	19	-4	22	17
O=S(=O)(Nc1ccc(-c2nc3cccnc3s2)cc1)c1cccs1	1	10	145*	10	116*	91*
